This note sets out measurements from paper PMC4136667 (Journal of Medicinal Chemistry, 2014).

This experiment addresses human ΔF508–CFTR (Homo sapiens, UniProt P13569, DEL508-508). The experiment in a line: ΔF508–CFTR corrector activity assay. The settings on record: for Corrector activity (in words): ΔF508–CFTR FRT cells; for Vmax higher than benchmark bithiazole corr4a: difference to corr4a (475 μM/s); for Increase of Vmax compared to benchmark bithiazole corr4a: relative to corr4a. Type of experiment: cell-based. The essentials:
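FRT cells stably coexpressing human ΔF508–CFTR and YFP-H148Q/I152L were grown 24 h at 37 °C, then exposed 16–20 h to test compound at various concentrations, with DMSO vehicle and a bithiazole positive control. Cells were PBS-washed and given forskolin (20 μM) plus genistein (50 μM) for 20 min. Fluorescence (ex 500, em 535 nm) was recorded 2 s before and 12 s after adding iodide-for-chloride PBS. Initial rate came from an exponential fit, normalized to initial fluorescence. Vmax came from Hill fitting of concentration–activity data.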

As to `COc1ccc(Cl)cc1Nc1nc2c(s1)CCCc1nc(N)sc1-2` [7a, N8-(5-Chloro-2-methoxyphenyl)-5,6-dihydro-4H-cyclohepta[1,2-d:3,4-d′]bis(thiazole)-2,8-diamine], the “Corrector activity (in words)” value is “modest correctors”.

For the compound `COc1ccc(Cl)cc1Nc1nc2c(s1)CCCCc1nc(N)sc1-2` [8a, N9-(5-Chloro-2-methoxyphenyl)-4,5,6,7-tetrahydrocycloocta[1,2-d:3,4-d′]bis(thiazole)-2,9-diamine], the “Corrector activity (in words)” value is given as “modest correctors”. For the compound `COC(=O)CCC(=O)Nc1nc2c(s1)-c1nc(Nc3cc(Cl)ccc3OC)sc1CCC2` [9e, Methyl 4-((8-((5-chloro-2-methoxyphenyl)amino)-5,6-dihydro-4H-cyclohepta[1,2-d:3,4-d′]bis(thiazole)-2-yl)amino)-4-oxobutanoate], the “Vmax higher than benchmark bithiazole corr4a” value amounted to 200 µM/s and the “Increase of Vmax compared to benchmark bithiazole corr4a” value is 1.5 fold. For `COc1ccc(Cl)cc1Nc1nc2c(s1)CCCCc1nc(NC(=O)C(C)C)sc1-2` [10c, N-(9-((5-Chloro-2-methoxyphenyl)amino)-4,5,6,7-tetrahydrocycloocta [1,2-d:3,4-d′]bis(thiazole)-2-yl)isobutyramide] the same measures were 200 µM/s and 1.5 fold.
